Converted amounts (≈) assume the structure as drawn. The source made the active and inactive calls. The rule behind the calls is not given here.
Tests used:
[1] = Cytotoxicity against human HDF after 72 hrs by MTT assay; format: cell-based
Method in brief: (§1)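 Cells kept in medium with 2 mM glutamine and 10% FBS at 37 °C, 5% CO2. Compounds dissolved in DMSO just before addition (final ≤0.1% v/v; same solvent in controls). After 72 h exposure, viability read by MTT. Triplicates, ≥3 independent experiments. Dose–response fitted with single or double Hill functions; IC50 extrapolated from curves.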

A549 = experiment: Cytotoxicity against human A549 cells after 72 hrs by MTT assay; format: functional, cell-based; conditions: A549, 72 h; method in brief: as §1
Bacillus subtilis = experiment: Antimicrobial activity against Bacillus subtilis ATCC 6633 after 24 hrs by broth microdilution method; format: functional; conditions: ATCC 6633, 24 h
Method in brief: (§2)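 Broth dilution method. H. influenzae grown in Haemophilus Test Medium, other bacteria in Mueller Hinton Broth. Compounds dissolved in DMSO and diluted in growth medium. Incubated 24 h at 37 °C. MIC is the lowest concentration inhibiting reproduction of the organism. Drug-free tubes served as growth controls, organism-free tubes as purity controls, and solvent-only tubes as controls.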

[2] = system: Staphylococcus epidermidis; experiment: Antimicrobial activity against Staphylococcus epidermidis ATCC 12228 after 24 hrs by broth microdilution method; format: functional; conditions: ATCC 12228, 24 h; method in brief: as §2
Staphylococcus aureus [3] = experiment: Antimicrobial activity against Staphylococcus aureus ATCC 6538 after 24 hrs by broth microdilution method; format: functional; conditions: ATCC 6538, 24 h; method in brief: as §2
[4] = Inhibition of Escherichia coli DNA gyrase-mediated supercoiling of pBR322 using bromothymol blue by electrophoresis
Method in brief: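 E. coli gyrase supercoiling of relaxed pBR322 in 35 mM Tris–HCl pH 7.5, 24 mM KCl, 4 mM MgCl2, 2 mM DTT, 1.8 mM spermidine, 1 mM ATP, 6.5% glycerol, 0.1 mg/mL albumin. Incubated 30 min at 37 °C, stopped with chloroform/isoamyl alcohol, run on 1% agarose and gel-quantitated. IC50 is the concentration halving supercoiling versus drug-free control. ≥3 independent experiments.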

[5] = system: Staphylococcus epidermidis; experiment: Antimicrobial activity against quinolone and penicillin-resistant Staphylococcus epidermidis SER after 24 hrs by broth microdilution method; format: functional
Method in brief: (§3)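 Broth dilution in Mueller Hinton Broth; compounds dissolved in DMSO and diluted in growth medium. […] Drug-free tubes served as growth controls and organism-free tubes as purity controls, with solvent-only controls included. Ciprofloxacin, levofloxacin, moxifloxacin and gemifloxacin were the reference drugs.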

Pseudomonas aeruginosa [6] = experiment: Antimicrobial activity against Pseudomonas aeruginosa ATCC 9027 after 24 hrs by broth microdilution method; format: functional; conditions: ATCC 9027, 24 h; method in brief: as §2
Staphylococcus aureus [7] = experiment: Antimicrobial activity against quinolone and penicillin-resistant Staphylococcus aureus SAR72 after 24 hrs by broth microdilution method; format: functional; conditions: SAR72, 24 h; method in brief: as §3
Haemophilus influenzae = experiment: Antimicrobial activity against Haemophilus influenzae ATCC 19418 after 24 hrs by broth microdilution method; format: functional; conditions: ATCC 19418, 24 h; method in brief: as §2
Acinetobacter baumannii [8] = experiment: Antimicrobial activity against quinolone and penicillin-resistant Acinetobacter baumannii after 24 hrs by broth microdilution method; format: functional; method in brief: as §3
Pseudomonas aeruginosa [9] = experiment: Antimicrobial activity against quinolone and penicillin-resistant Pseudomonas aeruginosa after 24 hrs by broth microdilution method; format: functional; method in brief: as §3
MCF7 [10] = experiment: Cytotoxicity against human MCF7 cells after 72 hrs by MTT assay; format: functional, cell-based; conditions: MCF7, 72 h; method in brief: as §1
Acinetobacter baumannii [11] = experiment: Antimicrobial activity against Acinetobacter baumannii ATCC 19606 after 24 hrs by broth microdilution method; format: functional; conditions: ATCC 19606, 24 h; method in brief: as §2
Staphylococcus aureus [12] = experiment: Antimicrobial activity against quinolone and penicillin-resistant Staphylococcus aureus SAR4790 after 24 hrs by broth microdilution method; format: functional; conditions: SAR4790, 24 h; method in brief: as §3
Escherichia coli [13] = experiment: Antimicrobial activity against quinolone and penicillin-resistant Escherichia coli after 24 hrs by broth microdilution method; format: functional; method in brief: as §3
Escherichia coli [14] = experiment: Antimicrobial activity against Escherichia coli ATCC 8739 after 24 hrs by broth microdilution method; format: functional; conditions: ATCC 8739, 24 h; method in brief: as §2
[15] = Inhibition of Escherichia coli DNA topoisomerase-4-mediated decatenation of kinetoplast DNA by electrophoresis
MCF7 [16] = experiment: Induction of apoptosis in human MCF7 cells assessed as p53 accumulation after 24 hrs by Western blotting
MCF7 [17] = experiment: Induction of cell death in human MCF7 cells at 5 uM after 48 hrs using Hoechst 33342/PI staining by microscopy; format: functional, cell-based
Method in brief: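 MCF-7 cells exposed to compound for 48 h, then stained with Hoechst 33342/PI. Cell death quantified by fluorescence microscopy as percent values. Means of three separate experiments.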

MCF7 [18] = experiment: Induction of apoptosis in human MCF7 cells assessed as caspase-7 activation at 5 uM after 24 hrs by Western blotting

**Q.** Which IC50 [1] does the source give for COc1ccc2c(c1)[nH]c1c2c(F)cc2c(=O)c(C(=O)O)cn(C3CC3)c21 here?
**A.** > 10 µM

**Q.** And the IC50 (A549)?
**A.** 4.9 µM

**Q.** What about the MIC (Bacillus subtilis) of the same compound?
**A.** 0.07 µg/mL (≈ 0.191 µM)

**Q.** And the MIC [2]?
**A.** 3 µg/mL (≈ 8.19 µM)

**Q.** And the MIC (Staphylococcus aureus [3])?
**A.** 3 µg/mL (≈ 8.19 µM)

**Q.** And the IC50 [4]?
**A.** 4.8 µg/mL (≈ 13.1 µM)

**Q.** And the MIC [5]?
**A.** > 100 µg/mL

**Q.** And the MIC (Pseudomonas aeruginosa [6])?
**A.** > 100 µg/mL

**Q.** And the MIC (Staphylococcus aureus [7])?
**A.** > 100 µg/mL

**Q.** What about the MIC (Haemophilus influenzae) of the same compound?
**A.** 1.5 µg/mL (≈ 4.09 µM)

**Q.** And the MIC (Acinetobacter baumannii [8])?
**A.** > 100 µg/mL

**Q.** What about the MIC (Pseudomonas aeruginosa [9]) of the same compound?
**A.** inactive

**Q.** What about the IC50 (MCF7 [10]) of the same compound?
**A.** 2.4 µM

**Q.** And the MIC (Acinetobacter baumannii [11])?
**A.** 50 µg/mL (≈ 136 µM)

**Q.** What about the MIC (Staphylococcus aureus [12]) of the same compound?
**A.** > 100 µg/mL

**Q.** What about the MIC (Escherichia coli [13]) of the same compound?
**A.** inactive

**Q.** What about the MIC (Escherichia coli [14]) of the same compound?
**A.** > 100 µg/mL

**Q.** What about the IC50 [15] of the same compound?
**A.** 48 µg/mL (≈ 131 µM)

**Q.** With O=C(O)c1cn(C2CC2)c2c(cc(F)c3c4ccc(F)cc4[nH]c32)c1=O as the compound, how does the Activity (MCF7 [16]) read?
**A.** Active

**Q.** And the IC50 [1]?
**A.** > 10 µM

**Q.** What about the IC50 (A549) of the same compound?
**A.** 3.5 µM

**Q.** What about the MIC (Bacillus subtilis) of the same compound?
**A.** 0.003 µg/mL (≈ 0.00847 µM)

**Q.** And the MIC [2]?
**A.** 0.07 µg/mL (≈ 0.198 µM)

**Q.** What about the MIC (Staphylococcus aureus [3]) of the same compound?
**A.** 0.07 µg/mL (≈ 0.198 µM)

**Q.** And the Activity (MCF7 [17])?
**A.** Active

**Q.** And the IC50 [4]?
**A.** 1.8 µg/mL (≈ 5.08 µM)

**Q.** What about the MIC [5] of the same compound?
**A.** 3 µg/mL (≈ 8.47 µM)

**Q.** And the MIC (Pseudomonas aeruginosa [6])?
**A.** > 100 µg/mL

**Q.** What about the MIC (Staphylococcus aureus [7]) of the same compound?
**A.** 1.5 µg/mL (≈ 4.23 µM)

**Q.** What about the MIC (Haemophilus influenzae) of the same compound?
**A.** 0.15 µg/mL (≈ 0.423 µM)

**Q.** And the MIC (Acinetobacter baumannii [8])?
**A.** > 100 µg/mL

**Q.** And the MIC (Pseudomonas aeruginosa [9])?
**A.** inactive

**Q.** And the IC50 (MCF7 [10])?
**A.** 0.8 µM

**Q.** What about the MIC (Acinetobacter baumannii [11]) of the same compound?
**A.** 12 µg/mL (≈ 33.9 µM)

**Q.** And the MIC (Staphylococcus aureus [12])?
**A.** > 100 µg/mL

**Q.** And the MIC (Escherichia coli [13])?
**A.** > 100 µg/mL

**Q.** What about the MIC (Escherichia coli [14]) of the same compound?
**A.** 25 µg/mL (≈ 70.6 µM)

**Q.** What about the IC50 [15] of the same compound?
**A.** 28 µg/mL (≈ 79 µM)

**Q.** And the Activity (MCF7 [18])?
**A.** Active

**Q.** Which results are given for O=C(O)c1cn(C2CC2)c2c(cc(F)c3c4ccccc4[nH]c32)c1=O?
**A.** IC50 [1]: > 10 µM; IC50 (A549): 6.4 µM; MIC (Bacillus subtilis): 0.015 µg/mL (≈ 0.0446 µM); MIC [2]: 0.15 µg/mL (≈ 0.446 µM); MIC (Staphylococcus aureus [3]): 0.3 µg/mL (≈ 0.892 µM); IC50 [4]: 1.7 µg/mL (≈ 5.05 µM); MIC [5]: > 100 µg/mL; MIC (Pseudomonas aeruginosa [6]): > 100 µg/mL; MIC (Staphylococcus aureus [7]): 12 µg/mL (≈ 35.7 µM); MIC (Haemophilus influenzae): 0.03 µg/mL (≈ 0.0892 µM); MIC (Acinetobacter baumannii [8]): > 100 µg/mL; MIC (Pseudomonas aeruginosa [9]): inactive; IC50 (MCF7 [10]): 3.6 µM; MIC (Acinetobacter baumannii [11]): 12 µg/mL (≈ 35.7 µM); MIC (Staphylococcus aureus [12]): > 100 µg/mL; MIC (Escherichia coli [13]): > 100 µg/mL; MIC (Escherichia coli [14]): 50 µg/mL (≈ 149 µM); IC50 [15]: 35 µg/mL (≈ 104 µM)

**Q.** With C[C@H]1COc2c(N3CCN(C)CC3)c(F)cc3c(=O)c(C(=O)O)cn1c23.C[C@H]1COc2c(N3CCN(C)CC3)c(F)cc3c(=O)c(C(=O)O)cn1c23.O [LEVOFLOXACIN] as the compound, how does the MIC (Bacillus subtilis) read?
**A.** 0.03 µg/mL

**Q.** And the MIC [2]?
**A.** 0.15 µg/mL

**Q.** What about the MIC (Staphylococcus aureus [3]) of the same compound?
**A.** 0.07 µg/mL

**Q.** What about the MIC [5] of the same compound?
**A.** > 100 µg/mL

**Q.** What about the MIC (Pseudomonas aeruginosa [6]) of the same compound?
**A.** 0.3 µg/mL

**Q.** What about the MIC (Staphylococcus aureus [7]) of the same compound?
**A.** 25 µg/mL

**Q.** What about the MIC (Haemophilus influenzae) of the same compound?
**A.** 0.15 µg/mL

**Q.** And the MIC (Acinetobacter baumannii [8])?
**A.** > 100 µg/mL

**Q.** What about the MIC (Pseudomonas aeruginosa [9]) of the same compound?
**A.** 50 µg/mL

**Q.** And the MIC (Acinetobacter baumannii [11])?
**A.** 0.15 µg/mL

**Q.** And the MIC (Staphylococcus aureus [12])?
**A.** 100 µg/mL

**Q.** And the MIC (Escherichia coli [13])?
**A.** 25 µg/mL

**Q.** For Cc1c2ccncc2c(C)c2c1[nH]c1ccccc12 [ELLIPTECINE], which IC50 [1] is on record?
**A.** > 10 µM

**Q.** And the IC50 (A549)?
**A.** 3.4 µM

**Q.** And the IC50 (MCF7 [10])?
**A.** 1.6 µM

From ChEMBL document CHEMBL1212890, “Synthesis and biological evaluation of tetracyclic fluoroquinolones as antibacterial and anticancer agents” (Bioorg Med Chem, 2010)
